Laboratory results reported in ChEMBL document CHEMBL1275592, “AmpN-AmpG operon is essential for expression of L1 and L2 beta-lactamases in Stenotrophomonas maltophilia” (2010).
In brackets after ≈: the same amount, converted by molar mass.

How the values were obtained:
[1] = biological target: T1, Catechol 2,3-dioxygenase (Stenotrophomonas maltophilia) (UniProt A7LB47); assay: Induction of catechol 2,3-dioxygenase activity in ampN deficient Stenotrophomonas maltophilia KJ harboring ampG gene with xylE-Gmomega cassette insertion at 20 ug/ml
T1 sequence (whole entry): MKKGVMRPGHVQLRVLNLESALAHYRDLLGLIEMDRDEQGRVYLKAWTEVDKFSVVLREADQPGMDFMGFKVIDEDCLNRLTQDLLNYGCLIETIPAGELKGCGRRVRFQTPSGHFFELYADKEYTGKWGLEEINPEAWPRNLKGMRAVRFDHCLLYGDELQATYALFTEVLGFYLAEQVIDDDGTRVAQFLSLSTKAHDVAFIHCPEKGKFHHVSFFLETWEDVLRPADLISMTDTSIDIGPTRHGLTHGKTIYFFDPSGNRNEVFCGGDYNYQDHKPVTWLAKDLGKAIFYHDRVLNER
Summary of the method: (§1)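 C23O (xylE product) activity assayed in intact cells, with cefuroxime 20 μg/ml as inducer. Rate calculated with extinction coefficient 44,000 M−1 cm−1. One unit (Uc) converts 1 nmol substrate/min. Specific activity given as Uc/OD450. Plasmids were introduced into S. maltophilia by conjugation and confirmed by colony PCR.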

[2] = test system: Stenotrophomonas maltophilia; assay: Antimicrobial activity against ampN deficient Stenotrophomonas maltophilia KJ by agar dilution method; format: functional
Summary of the method: (§2)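 MICs were determined in triplicate by standard 2-fold serial agar dilution, following CLSI guidelines.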

[3] = biological target: T1, Catechol 2,3-dioxygenase (Stenotrophomonas maltophilia); assay: Induction of catechol 2,3-dioxygenase activity in Stenotrophomonas maltophilia KJN1 harboring ampN with xylE-Gmomega cassette insertion at 20 ug/ml; summary of the method: as §1
[4] = biological target: T1, Catechol 2,3-dioxygenase (Stenotrophomonas maltophilia); assay: Induction of catechol 2,3-dioxygenase activity in Stenotrophomonas maltophilia KJN2 harboring ampN with xylE-Gmomega cassette insertion at 20 ug/ml; summary of the method: as §1
[5] = biological target: T1, Catechol 2,3-dioxygenase (Stenotrophomonas maltophilia); assay: Induction of catechol 2,3-dioxygenase activity in Stenotrophomonas maltophilia KJG harboring ampG with xylE-Gmomega cassette insertion at 20 ug/ml; summary of the method: as §1
[6] = biological target: T1, Catechol 2,3-dioxygenase (Stenotrophomonas maltophilia); assay: Induction of catechol 2,3-dioxygenase activity in ampN deficient Stenotrophomonas maltophilia KJ harboring pRK415 and ampG gene with xylE-Gmomega cassette insertion at 20 ug/ml; summary of the method: as §1
[7] = biological target: T1, Catechol 2,3-dioxygenase (Stenotrophomonas maltophilia); assay: Induction of catechol 2,3-dioxygenase activity in ampN deficient Stenotrophomonas maltophilia KJ harboring pRK-N and ampG gene with xylE-Gmomega cassette insertion at 20 ug/ml; summary of the method: as §1
[8] = biological target: T1, Catechol 2,3-dioxygenase (Stenotrophomonas maltophilia); assay: Induction of catechol 2,3-dioxygenase activity in ampN deficient Stenotrophomonas maltophilia KJ harboring pRK-G and ampG gene with xylE-Gmomega cassette insertion at 20 ug/ml; summary of the method: as §1
[9] = biological target: T1, Catechol 2,3-dioxygenase (Stenotrophomonas maltophilia); assay: Induction of catechol 2,3-dioxygenase activity in ampN deficient Stenotrophomonas maltophilia KJ harboring pRK-NG and ampG gene with xylE-Gmomega cassette insertion at 20 ug/ml; summary of the method: as §1
[10] = biological target: T1, Catechol 2,3-dioxygenase (Stenotrophomonas maltophilia); assay: Induction of catechol 2,3-dioxygenase activity in Stenotrophomonas maltophilia KJ harboring pRK415 plasmid at 20 ug/ml; summary of the method: as §1
[11] = biological target: T1, Catechol 2,3-dioxygenase (Stenotrophomonas maltophilia); assay: Induction of catechol 2,3-dioxygenase activity in Stenotrophomonas maltophilia KJ harboring pRKF1 plasmid at 20 ug/ml; summary of the method: as §1
[12] = biological target: T1, Catechol 2,3-dioxygenase (Stenotrophomonas maltophilia); assay: Induction of catechol 2,3-dioxygenase activity in Stenotrophomonas maltophilia KJ harboring pRKF2 plasmid at 20 ug/ml; summary of the method: as §1
[13] = biological target: T1, Catechol 2,3-dioxygenase (Stenotrophomonas maltophilia); assay: Induction of catechol 2,3-dioxygenase activity in Stenotrophomonas maltophilia KJ harboring pRKF3 plasmid at 20 ug/ml; summary of the method: as §1
[14] = biological target: T1, Catechol 2,3-dioxygenase (Stenotrophomonas maltophilia); assay: Induction of catechol 2,3-dioxygenase activity in Stenotrophomonas maltophilia KJ harboring pRKF4 plasmid at 20 ug/ml; summary of the method: as §1
[15] = biological target: T1, Catechol 2,3-dioxygenase (Stenotrophomonas maltophilia); assay: Induction of catechol 2,3-dioxygenase activity in Stenotrophomonas maltophilia KJ harboring pRKF5 plasmid at 20 ug/ml; summary of the method: as §1
[16] = biological target: T1, Catechol 2,3-dioxygenase (Stenotrophomonas maltophilia); assay: Induction of catechol 2,3-dioxygenase activity in Stenotrophomonas maltophilia KJ harboring pRKF6 plasmid at 20 ug/ml; summary of the method: as §1
[17] = test system: Stenotrophomonas maltophilia; assay: Induction of beta-lactamase activity in Stenotrophomonas maltophilia KJ at 20 ug/ml
Summary of the method: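 Cefuroxime 20 μg/ml added as inducer. β-lactamase activity read by nitrocefin hydrolysis at 486 nm (ε 20,500 M−1 cm−1). Specific activity given as nmol nitrocefin hydrolyzed/min/mg protein. Protein measured by Bio-Rad assay against a BSA standard. L1 versus L2 split by the modified nitrocefin-EDTA method.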

[18] = test system: Stenotrophomonas maltophilia; assay: Induction of beta-lactamase activity in Stenotrophomonas maltophilia KJN1 harboring ampN with xylE-Gmomega cassette insertion at 20 ug/ml
Summary of the method: (§3)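 Cells were induced with cefuroxime at 20 μg/ml. β-Lactamase activity was measured as nitrocefin hydrolysis at 486 nm, using ε 20,500 M−1 cm−1. Specific activity is nmol nitrocefin hydrolysed/min/mg protein. Protein was measured by dye-binding assay against a BSA standard. Basal and induced activities are both reported.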

[19] = test system: Stenotrophomonas maltophilia; assay: Induction of beta-lactamase activity in Stenotrophomonas maltophilia KJN2 harboring ampN with xylE-Gmomega cassette insertion at 20 ug/ml; summary of the method: as §3
[20] = test system: Stenotrophomonas maltophilia; assay: Induction of beta-lactamase activity in Stenotrophomonas maltophilia KJG harboring ampG with xylE-Gmomega cassette insertion at 20 ug/ml; summary of the method: as §3
[21] = test system: Stenotrophomonas maltophilia; assay: Induction of beta-lactamase activity in ampN deficient Stenotrophomonas maltophilia KJ harboring ampG gene with xylE-Gmomega cassette insertion at 20 ug/ml; summary of the method: as §3
[22] = test system: Stenotrophomonas maltophilia; assay: Induction of beta-lactamase activity in ampN deficient Stenotrophomonas maltophilia KJ at 20 ug/ml; summary of the method: as §3
[23] = test system: Stenotrophomonas maltophilia; assay: Induction of beta-lactamase activity in Stenotrophomonas maltophilia KJ harboring pRK415 plasmid at 20 ug/ml; summary of the method: as §3
[24] = test system: Stenotrophomonas maltophilia; assay: Induction of beta-lactamase activity in Stenotrophomonas maltophilia KJ harboring pRK-NG plasmid at 20 ug/ml; summary of the method: as §3
[25] = test system: Stenotrophomonas maltophilia; assay: Induction of beta lactamase activity in Stenotrophomonas maltophilia KJN2 harboring pRK415 and ampN with xylE-Gmomega cassette insertion at 20 ug/ml; summary of the method: as §3
[26] = test system: Stenotrophomonas maltophilia; assay: Induction of beta lactamase activity in Stenotrophomonas maltophilia KJN2 harboring pRK-NG and ampN with xylE-Gmomega cassette insertion at 20 ug/ml; summary of the method: as §3
[27] = test system: Stenotrophomonas maltophilia; assay: Induction of beta lactamase activity in Stenotrophomonas maltophilia KJN2 harboring pRK-G and ampN with xylE-Gmomega cassette insertion at 20 ug/ml; summary of the method: as §3
[28] = test system: Stenotrophomonas maltophilia; assay: Induction of beta lactamase activity in Stenotrophomonas maltophilia KJN2 harboring pRK-EcG and ampN with xylE-Gmomega cassette insertion at 20 ug/ml; summary of the method: as §3
[29] = test system: Stenotrophomonas maltophilia; assay: Antimicrobial activity against Stenotrophomonas maltophilia KJ by agar dilution method; format: functional; summary of the method: as §2
[30] = test system: Stenotrophomonas maltophilia; assay: Antimicrobial activity against Stenotrophomonas maltophilia KJN1 harboring ampN with xylE-Gmomega cassette insertion by agar dilution method; format: functional; summary of the method: as §2
[31] = test system: Stenotrophomonas maltophilia; assay: Antimicrobial activity against Stenotrophomonas maltophilia KJN2 harboring ampN with xylE-Gmomega cassette insertion by agar dilution method; format: functional; summary of the method: as §2
[32] = test system: Stenotrophomonas maltophilia; assay: Antimicrobial activity against Stenotrophomonas maltophilia KJG harboring ampG with xylE-Gmomega cassette insertion by agar dilution method; format: functional; summary of the method: as §2
[33] = test system: Stenotrophomonas maltophilia; assay: Antimicrobial activity against ampN deficient Stenotrophomonas maltophilia KJ harboring ampG with xylE-Gmomega cassette insertion by agar dilution method; format: functional; summary of the method: as §2
[34] = test system: Stenotrophomonas maltophilia; assay: Antimicrobial activity against Stenotrophomonas maltophilia KJN2 harboring pRK415 plasmid and ampN with xylE-Gmomega cassette insertion by agar dilution method; format: functional; summary of the method: as §2
[35] = test system: Stenotrophomonas maltophilia; assay: Antimicrobial activity against Stenotrophomonas maltophilia KJN2 harboring pRK-G plasmid and ampN with xylE-Gmomega cassette insertion by agar dilution method; format: functional; summary of the method: as §2
[36] = test system: Stenotrophomonas maltophilia; assay: Antimicrobial activity against Stenotrophomonas maltophilia KJN2 harboring pRK-NG plasmid and ampN with xylE-Gmomega cassette insertion by agar dilution method; format: functional; summary of the method: as §2
[37] = test system: Stenotrophomonas maltophilia; assay: Antimicrobial activity against Stenotrophomonas maltophilia KJN2 harboring pRK-EcG plasmid and ampN with xylE-Gmomega cassette insertion by agar dilution method; format: functional; summary of the method: as §2
[38] = test system: Stenotrophomonas maltophilia; assay: Antimicrobial activity against Stenotrophomonas maltophilia KJN2 harboring ampN with xylE-Gmomega cassette insertion by Etest; format: functional
Summary of the method: (§4)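 Imipenem and meropenem MICs were read from Etest strips, following the manufacturer's instructions.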

[39] = test system: Stenotrophomonas maltophilia; assay: Antimicrobial activity against Stenotrophomonas maltophilia KJG harboring ampG with xylE-Gmomega cassette insertion by Etest; format: functional; summary of the method: as §4
[40] = test system: Stenotrophomonas maltophilia; assay: Antimicrobial activity against ampN deficient Stenotrophomonas maltophilia KJ by Etest; format: functional; summary of the method: as §4
[41] = test system: Stenotrophomonas maltophilia; assay: Antimicrobial activity against ampN deficient Stenotrophomonas maltophilia KJ harboring ampG with xylE-Gmomega cassette insertion by Etest; format: functional; summary of the method: as §4
[42] = test system: Stenotrophomonas maltophilia; assay: Antimicrobial activity against Stenotrophomonas maltophilia KJN2 harboring pRK415 plasmid and ampN with xylE-Gmomega cassette insertion by Etest; format: functional; summary of the method: as §4
[43] = test system: Stenotrophomonas maltophilia; assay: Antimicrobial activity against Stenotrophomonas maltophilia KJN2 harboring pRK-G plasmid and ampN with xylE-Gmomega cassette insertion by Etest; format: functional; summary of the method: as §4
[44] = test system: Stenotrophomonas maltophilia; assay: Antimicrobial activity against Stenotrophomonas maltophilia KJN2 harboring pRK-NG plasmid and ampN with xylE-Gmomega cassette insertion by Etest; format: functional; summary of the method: as §4
[45] = test system: Stenotrophomonas maltophilia; assay: Antimicrobial activity against Stenotrophomonas maltophilia KJN2 harboring pRK-EcG plasmid and ampN with xylE-Gmomega cassette insertion by Etest; format: functional; summary of the method: as §4
[46] = test system: Stenotrophomonas maltophilia; assay: Antimicrobial activity against Stenotrophomonas maltophilia KJ by Etest; format: functional; summary of the method: as §4
[47] = test system: Stenotrophomonas maltophilia; assay: Antimicrobial activity against Stenotrophomonas maltophilia KJN1 harboring ampN with xylE-Gmomega cassette insertion by Etest; format: functional; summary of the method: as §4

SMILES: CO/N=C(\C(=O)N[C@@H]1C(=O)N2C(C(=O)O)=C(COC(N)=O)CS[C@H]12)c1ccco1 [CEFUROXIME]
- Activity (nmol/min/OD450) [1]: 4
- MIC [2]: 32 µg/mL (≈ 75.4 µM)
- Activity (nmol/min/OD450) [3]: 4
- Activity (nmol/min/OD450) [4]: 39
- Activity (nmol/min/OD450) [5]: 41
- Activity (nmol/min/OD450) [6]: 5
- Activity (nmol/min/OD450) [7]: 5
- Activity (nmol/min/OD450) [8]: 4
- Activity (nmol/min/OD450) [9]: 5
- Activity (nmol/min/OD450) [10]: 0
- Activity (nmol/min/OD450) [11]: 6
- Activity (nmol/min/OD450) [12]: 50
- Activity (nmol/min/OD450) [13]: 6
- Activity (nmol/min/OD450) [14]: 45
- Activity (nmol/min/OD450) [15]: 6
- Activity (nmol/min/OD450) [16]: 8
- Activity [17]: 1520 U/mg
- Activity [18]: 5 U/mg
- Activity [19]: 5 U/mg
- Activity [20]: 6 U/mg
- Activity [21]: 3 U/mg
- Activity [22]: 6 U/mg
- Activity [23]: 1740 U/mg
- Activity [24]: 1620 U/mg
- Activity [25]: 18 U/mg
- Activity [26]: 1450 U/mg
- Activity [27]: 12 U/mg
- Activity [28]: 882 U/mg
- MIC [29]: > 1020 µg/mL
- MIC [30]: 32 µg/mL (≈ 75.4 µM)
- MIC [31]: 32 µg/mL (≈ 75.4 µM)
- MIC [32]: 32 µg/mL (≈ 75.4 µM)
- MIC [33]: 32 µg/mL (≈ 75.4 µM)
- MIC [34]: 32 µg/mL (≈ 75.4 µM)
- MIC [35]: 64 µg/mL (≈ 151 µM)
- MIC [36]: > 1020 µg/mL
- MIC [37]: > 1020 µg/mL

SMILES: C[C@@H](O)[C@H]1C(=O)N2C(C(=O)O)=C(SCCNC=N)C[C@H]12 [IMIPENEM ANHYDROUS]
- MIC [38]: 2 µg/mL (≈ 6.68 µM)
- MIC [39]: 2 µg/mL (≈ 6.68 µM)
- MIC [40]: 4 µg/mL (≈ 13.4 µM)
- MIC [41]: 2 µg/mL (≈ 6.68 µM)
- MIC [42]: 1.5 µg/mL (≈ 5.01 µM)
- MIC [43]: 3 µg/mL (≈ 10 µM)
- MIC [44]: > 32 µg/mL
- MIC [45]: > 32 µg/mL
- MIC [46]: > 32 µg/mL
- MIC [47]: 4 µg/mL (≈ 13.4 µM)
